# Experiments:
# [1] = molecular target: Mu-type opioid receptor (Homo sapiens, UniProt P35372); assay: Binding affinity against cloned human Opioid receptor mu 1 using [125I]FK33824 as radioligand
# [2] = molecular target: T1, Delta-type opioid receptor (Homo sapiens, UniProt P41143); assay: Binding affinity against human opioid receptor delta 1 using [125I]-[D-Ala2]-deltorphin II as radioligand
# [3] = molecular target: Kappa-type opioid receptor (Homo sapiens, UniProt P41145); assay: Binding affinity against cloned human Opioid receptor kappa 1 using [125I]-D-Pro10-dynorphin A[1-11] as radioligand
# [4] = Maximal efficacy (Emax value); format: functional
# Procedure, shortened: (§1)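 GTPγ35S binding on P2 membranes of HEK-293S cells stably expressing human δ receptor (9.7 pmol/mg protein). Filtration after 1 h. Stimulated binding set with 3 µM SNC-80. %Emax from 3-parameter logistic fit.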
# [5] = molecular target: T1, Delta-type opioid receptor; assay: Agonist potency was measured using GTP gamma-[35S] binding assay
# [6] = Metabolic stability at a concentration of 100 uM in rat liver microsomes after 1 hr incubation; format: ADME
# Procedure, shortened: (§2)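 Substrate at 10 or 100 µM final (1% DMSO) with rat liver microsomes (0.4 mg/mL protein), 1 mM NADPH, 100 mM phosphate pH 7.4, 37 °C with gentle shaking, in duplicate. Reaction started by NADPH and stopped at 0 and 60 min with ice-cold acetonitrile. After centrifugation, supernatant analysed by LC-MS for % parent remaining. Controls omitted microsomes or NADPH.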
# [7] = Metabolic stability at a concentration of 10 uM in rat liver microsomes after 1 hr incubation; format: ADME; procedure, shortened: as §2
# [8] = Emax value was determined; procedure, shortened: as §1
# Sequence of Mu-type opioid receptor (P35372 whole entry): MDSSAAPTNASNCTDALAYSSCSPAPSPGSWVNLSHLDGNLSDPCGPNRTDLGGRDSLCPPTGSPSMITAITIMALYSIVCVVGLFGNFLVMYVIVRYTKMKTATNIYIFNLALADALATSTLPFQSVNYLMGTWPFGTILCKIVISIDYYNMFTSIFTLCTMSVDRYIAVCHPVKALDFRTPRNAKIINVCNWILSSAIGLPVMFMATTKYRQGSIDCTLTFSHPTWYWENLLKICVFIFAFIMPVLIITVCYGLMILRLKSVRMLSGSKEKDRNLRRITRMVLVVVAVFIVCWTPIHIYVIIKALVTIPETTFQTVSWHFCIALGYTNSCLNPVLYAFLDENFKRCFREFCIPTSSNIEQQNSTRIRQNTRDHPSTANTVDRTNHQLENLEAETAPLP
# Sequence of Kappa-type opioid receptor (P41145 whole entry): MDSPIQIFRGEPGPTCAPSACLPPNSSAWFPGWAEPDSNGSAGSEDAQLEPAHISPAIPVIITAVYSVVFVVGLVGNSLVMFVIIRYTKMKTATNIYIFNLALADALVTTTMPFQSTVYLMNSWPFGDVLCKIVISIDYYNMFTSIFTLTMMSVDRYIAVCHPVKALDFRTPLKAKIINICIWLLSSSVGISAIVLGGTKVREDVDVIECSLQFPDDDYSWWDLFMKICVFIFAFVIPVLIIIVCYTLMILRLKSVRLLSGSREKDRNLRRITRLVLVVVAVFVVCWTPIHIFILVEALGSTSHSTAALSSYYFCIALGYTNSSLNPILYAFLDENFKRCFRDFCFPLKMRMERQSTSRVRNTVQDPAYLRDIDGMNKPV
# T1 sequence (P41143 whole entry): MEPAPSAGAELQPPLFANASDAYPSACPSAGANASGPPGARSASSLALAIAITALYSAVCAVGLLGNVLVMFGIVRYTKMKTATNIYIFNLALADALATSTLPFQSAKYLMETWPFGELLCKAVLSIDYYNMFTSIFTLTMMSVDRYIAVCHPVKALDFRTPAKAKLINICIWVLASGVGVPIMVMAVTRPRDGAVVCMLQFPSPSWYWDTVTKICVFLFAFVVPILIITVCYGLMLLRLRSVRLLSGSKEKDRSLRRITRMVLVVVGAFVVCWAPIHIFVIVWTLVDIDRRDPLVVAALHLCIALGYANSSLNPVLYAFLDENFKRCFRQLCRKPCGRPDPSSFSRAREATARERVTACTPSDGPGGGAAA
SMILES,IC50 [1] [µM],IC50 [2] [µM],IC50 [3] [µM],Emax [4] [%],EC50 [5] [µM],"remaining at 1 h, 100 µM [6] [%]","remaining at 1 h, 10 µM [7] [%]",Emax [8] [%]
CCN(CC)C(=O)c1ccc(C(c2ccccc2)N2CCN(CC3CC3)CC2)cc1 (centres undefined),2.4,0.0353,> 5.6,–,–,–,–,–
CCN(CC)C(=O)c1ccc(C(c2cccc(OC)c2)N2CC(C)(C)NCC2C)cc1 (centres undefined),0.62,0.00844,> 10,100,0.0104,–,–,–
CCN(CC)C(=O)c1ccc(C(c2cccc3cnccc23)N2CCNCC2)cc1 (centres undefined),1.48,0.00411,> 10,106,0.0546,–,–,–
CCC(CC)C(=O)c1ccc(C(c2ccccc2)N2CCNCC2)cc1 (centres undefined),–,0.1,–,–,–,–,–,–
CCN(CC)C(=O)c1ccc(C(c2cccc(OC)c2)N2CCNCC2)cc1 (centres undefined),5.29,0.0248,> 10,109,0.042,–,–,–
CCN(CC)S(=O)(=O)c1ccc(C(c2ccccc2)N2CCNCC2)cc1 (centres undefined),–,0.0379,–,110,0.635,–,–,–
CCN(CC)C(=O)c1ccc(C(c2ccccc2)N(C)CCNC)cc1 (centres undefined),6.97,0.0916,> 10,–,–,–,–,–
CCN(CC)C(=O)c1ccc(C(c2ccccc2)N2CCN(C(C)=O)CC2)cc1 (centres undefined),–,> 2,–,–,–,–,–,–
CCN(CC)C(=O)c1ccc(C(c2ccccc2)C2CCNCC2)cc1 (centres undefined),> 10,–,> 10,97,–,–,–,–
C=CCN1CCN(C(c2ccccc2)c2ccc(C(=O)N(CC)CC)cc2)CC1 (centres undefined),5.06,0.0159,7.57,109,0.033,–,–,–
N#Cc1ccc(C(c2ccccc2)N2CCNCC2)cc1 (centres undefined),–,1.29,–,–,–,–,–,–
CC(=O)c1ccc(C(c2ccccc2)N2CCNCC2)cc1 (centres undefined),–,1.05,–,–,–,–,–,–
CCN(CC)C(=O)c1ccc(C(c2cccc3c2OC(C)(C)C3)N2CCNCC2)cc1 (centres undefined),0.785,0.00115,> 7.6,101,0.0071,93,43,–
c1ccc(C(c2ccc(-c3nnn[nH]3)cc2)N2CCNCC2)cc1 (centres undefined),–,0.25,–,–,–,–,–,–
COC(=O)c1ccc(C(c2ccccc2)N2CCNCC2)cc1 (centres undefined),–,0.307,–,–,–,–,–,–
CCN(CC)C(=O)c1ccc(C(c2ccc(Cl)cc2)N2CCNCC2)cc1 (centres undefined),5.33,0.0193,> 10,107,0.113,–,–,–
CCN(CC)C(=O)c1ccc(C(c2ccc(OC)cc2)N2CCNCC2)cc1 (centres undefined),4.54,0.00813,> 10,90,0.187,–,–,–
CCN(CC)C(=O)c1ccc(C(c2ccccc2)N2CCN(C)CC2)cc1 (centres undefined),> 10,0.0404,6.97,58,0.211,–,–,–
CCN(CC)C(=O)c1ccc(C(c2cccc3ccccc23)N2CCNCC2)cc1 (centres undefined),0.777,0.00236,4.91,99,0.018,–,–,–
CCN(CC)C(=O)c1ccc(C(c2ccccc2)N2CCCCC2)cc1 (centres undefined),–,2.23,–,–,–,–,–,–
NC(=O)c1ccc(C(c2ccccc2)N2CCNCC2)cc1 (centres undefined),–,0.509,–,–,–,–,–,–
CCN(CC)Cc1ccc(C(c2ccccc2)N2CCNCC2)cc1 (centres undefined),–,0.555,–,–,–,–,–,–

SMILES,IC50 [1] [µM],IC50 [2] [µM],IC50 [3] [µM],Emax [4] [%],EC50 [5] [µM],"remaining at 1 h, 100 µM [6] [%]","remaining at 1 h, 10 µM [7] [%]",Emax [8] [%]
CCN(CC)C(=O)c1ccc(C(C2CCCCC2)N2CCNCC2)cc1 (centres undefined),0.185,0.0984,0.724,–,–,–,–,–
CCN(CC)C(=O)c1ccc(C(c2cccc3cccnc23)N2CCNCC2)cc1 (centres undefined),0.632,0.00051,7.02,104,0.0036,83,52,–
CCN(CC)C(=O)c1ccc(C(c2ccc3cc[nH]c3c2)N2CCNCC2)cc1 (centres undefined),2.22,0.00681,3.97,105,0.0449,–,–,–
CCNC(=O)c1ccc(C(c2ccccc2)N2CCNCC2)cc1 (centres undefined),–,0.175,–,–,–,–,–,–
CC(C)(O)c1ccc(C(c2ccccc2)N2CCNCC2)cc1 (centres undefined),–,0.406,–,–,–,–,–,–
CCN(CC)C(=O)c1ccc(C(c2cccc(F)c2)N2CCNCC2)cc1 (centres undefined),5.65,0.0045,> 10,97,0.0533,–,–,–
CCN(CC)C(=O)c1ccc(C(c2ccnc3ccccc23)N2CCNCC2)cc1 (centres undefined),–,0.132,–,–,–,–,–,–
C=CCN1C[C@H](C)N([C@H](c2ccc(C(=O)N(CC)CC)cc2)c2cccc(O)c2)C[C@H]1C,0.0021,–,0.02,98,0.00012,59,4,–
CCN(CC)C(=O)c1ccc(C(c2ccccc2)N2CCOCC2)cc1 (centres undefined),–,> 10,–,–,–,–,–,–
CCN(CC)C(=O)c1ccc(C(c2ccc(C)cc2)N2CCNCC2)cc1 (centres undefined),7.09,0.00842,> 10,84,0.0781,–,–,–
C=CCN1C[C@H](C)N([C@H](c2ccc(C(=O)N(CC)CC)cc2)c2cccc(OC)c2)C[C@H]1C,–,–,–,100,–,–,–,–
O=C(O)c1ccc(C(c2ccccc2)N2CCNCC2)cc1 (centres undefined),–,0.41,–,–,–,–,–,–
CCN(CC)C(=O)c1ccc(C(c2ccccc2)N2CCNCC2)cc1 (centres undefined),–,–,–,104,–,89,60,–
CCCCN1CCN(C(c2ccccc2)c2ccc(C(=O)N(CC)CC)cc2)CC1 (centres undefined),0.486,0.0286,> 10,–,–,–,–,–
CN1CCc2cc(-c3ccc(C(c4ccccc4)N4CCNCC4)cc3)ccc2C1=O (centres undefined),–,1.65,–,–,–,–,–,–
CCN(CC)C(=O)c1ccc(C(c2ccccc2)N2CCCNCC2)cc1 (centres undefined),2.29,0.0196,4.53,96,0.303,–,–,–
CCN(CC)C(=O)c1ccc(C(c2ccc3ncccc3c2)N2CCNCC2)cc1 (centres undefined),–,0.0616,–,–,–,–,–,–
CCN(CC)C(=O)c1ccc(C(c2ccc3cccnc3c2)N2CCNCC2)cc1 (centres undefined),1.02,0.0011,3.16,–,0.00686,–,–,100
CCN(CC)C(=O)c1ccc(C(c2ccc3ccccc3c2)N2CCNCC2)cc1 (centres undefined),2.68,0.00763,> 10,110,0.05,–,–,–
CCN(CC)C(=O)c1ccc(C(c2cccc(OC)c2)N2CC(C)NCC2(C)C)cc1 (centres undefined),0.284,0.0533,> 10,94,0.273,–,–,–
CN(C)C(=O)c1ccc(C(c2ccccc2)N2CCNCC2)cc1 (centres undefined),–,0.0604,–,–,–,–,–,–
